Screening data: PubChem, several laboratories
m-calpain inh – inhibitors of pig calpain II, primary screen, biochemical, fluorogenic peptide substrate, 1536-well | purified calpain II, 30 min | inhibition, % at 16 µM | 220,000 tested, 0.37% active;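 active = inhibition above about 50%, limit read from the data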
Rad51 HR inh – human RAD51 strand exchange inhibitors, primary screen, biochemical, fluorescence; hRad51 DNA strand exchange, fluorescence dequenching; inhibition, % at 10 µM; 200,000 tested, 0.085% active;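 active = inhibition above 40% at the single screening dose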;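 note: 0% = DMSO control wells and 100% = blanks with heterologous ssDNA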
Target sequence (Q06609 whole entry, looked up): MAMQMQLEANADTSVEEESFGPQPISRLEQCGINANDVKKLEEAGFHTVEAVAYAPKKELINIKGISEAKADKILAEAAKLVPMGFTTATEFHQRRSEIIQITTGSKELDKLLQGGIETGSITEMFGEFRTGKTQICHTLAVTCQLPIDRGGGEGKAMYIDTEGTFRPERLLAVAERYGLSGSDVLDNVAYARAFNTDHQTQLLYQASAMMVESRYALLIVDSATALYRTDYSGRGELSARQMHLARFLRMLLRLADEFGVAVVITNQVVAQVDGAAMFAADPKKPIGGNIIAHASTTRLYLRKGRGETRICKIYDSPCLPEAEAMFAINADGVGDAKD
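Read-out basis: percent inhibition relative to plate controls and blanks / Assay system: human Rad51 nucleoprotein filaments preassembled on unlabelled ssDNA / Timing: filaments 15 min 37 °C, then compound 30 min / Control set: per-plate controls and blanks / Technique: fluorescence dequenching at 485/520 nm / Compound: 10 µM final, single point / Also added: Fluorescein- and BHQ1-tagged 47-mer duplex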
WT yeast gro inh – growth inhibition of WT strain, primary screen, mitochondrial fusion inhibitor project, WT and mutant strains, chemical genetic | inhibition, % at 10 µM | 190,000 tested, 2.1% active | AID 1362, 2008 | mitochondrial fusion phenotypic screen; in the data active = inhibition above about 58%; tested in S. cerevisiae
PMI act – activators of human PMI, primary screen, biochemical, fluorescence intensity, near-Km mannose 6-phosphate; 190,000 tested, 0.005% active; activation factor at 20 µM; purified human PMI, coupled resazurin fluorescence, 20 min; stronger effect = higher value; 1 = vehicle control, 0 substrate-free wells; Mannose-6-phosphate isomerase (Homo sapiens), P34949;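 active = activation factor of 2 or more at 20 µM, relative to plate controls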
PMI act satM6P – human PMI activators, high substrate, primary screen, biochemical, fluorescence intensity, near-saturating mannose 6-phosphate; 190,000 tested, 0.34% active; AID 1216, 2008; coupled PMI enzyme assay, resazurin fluorescence, 20 min; stronger effect = higher value; 1 = untreated enzyme, 0 = substrate-free blank; Mannose-6-phosphate isomerase (Homo sapiens), P34949; activation factor at 20 µM;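 active = activation factor of 2 or more at 20 µM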
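assay system = human phosphomannose isomerase with PGI, G6PDH, diaphorase coupling enzymes | quantity = 15 ng/mL PMI | incubation = enzyme reaction with compound 20 min at room temperature | medium = HEPES pH 7.4 buffer with MgCl2 and Tween-20 | compound dosing = one concentration, 20 µM, in 1% DMSO | measured by = Diaphorase-driven resazurin-to-resorufin fluorescence, excitation 544, emission 590 nm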
L major viab – Leishmania major promastigote growth inhibition, primary screen. Leishmania major promastigotes, resazurin fluorescence viability. AID 1063, 2008. 200,000 tested, 9% active. inhibition, % at 10 µM; in the data active = inhibition above about 50%;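 note: promastigotes grown with compound for 44 hours at 28 °C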
The depositor's hits bear a star; i = inactive; . = not tested or not shown. Only some compounds are listed: those with a hit (about 9.8% of all), similar ones and a draw of the others.

SMILES	m-calpain inh	Rad51 HR inh	WT yeast gro inh	PMI act	PMI act satM6P	L major viab
CC1CCc2ccc(F)cc2N1S(=O)(=O)c1cccs1 (centres undefined)	7	-2	6	0.9	1	96*
CCCCNC(=S)N=Nc1c(O)n(Cc2ccccc2)c2ccccc12	30	3	18	0.9	0.9	9
Cc1nn(C(C)(C)C)c(OC(=O)c2ccc3c(c2)OCO3)c1S(=O)(=O)c1ccccc1	-8	4	44	0.8	0.9	25
C/C(=N\N1CCN(C2c3ccccc3-c3ccccc32)CC1)c1cccnc1	-25	1	6	0.9	1	10
Cc1ccc2c(c1)-c1c(ssc1=S)C(C)(C)N2C(=O)CSC1=NCCS1	11	-10	32	0.8	0.8	87*
Cc1cc(C)nc(NS(=O)(=O)c2ccc(N3C(=O)C4C5C=CC(C5)C4C3=O)cc2)n1 (centres undefined)	-5	8	-6	1	0.9	-5
CCOc1ccc(C(=O)NCC2OCCc3ccccc32)cc1 (centres undefined)	21	-1	26	0.9	0.9	-4
CCN(CCNC(=O)c1cccc(N2CCCC2=O)c1)c1ccccc1	-10	-3	-5	0.9	1	-1
COc1ccc(CCNC(=O)c2ccccc2SC)cc1	7	1	-33	1.1	1.1	6
COC(=O)c1ccccc1NC(=O)CCCn1nc([N+](=O)[O-])cc1C	-8	4	-12	1	1.1	-3
O=C(Cc1c[nH]c2ccccc12)NC1(C(=O)NC2CCCC2)CCCCC1	-18	14	-12	1.1	1.1	-6
COC(=O)c1cc(NC(=O)c2ccccc2F)cc(C(=O)OC)c1	34	-19	10	1	0.9	-1
NC(=O)c1ccsc1NC(=O)CSc1ccccc1F	-5	1	3	1	1	10
COc1ccc(C2NC(=O)c3sc(=S)n(-c4ccccc4)c3N2)cc1 (centres undefined)	6	-7	-5	1.3	1.5	7
NC(=O)c1ccccc1NC(=O)/C=C/c1ccccc1	-16	-1	24	0.8	1	-4
O=C(O)Cc1sc(Nc2ccccc2)nc1-c1ccc(Cl)cc1	10	-6	8	1.6	2.5*	-3
Cc1[nH]c2ccccc2c1/C=N/Nc1nc(Nc2ccccc2)nc(N2CCOCC2)n1	-132	1	16	1	0.9	100*
Cc1ccc(C(c2nnnn2Cc2ccccc2)N2CCN(Cc3ccccc3)CC2)cc1 (centres undefined)	18	10	13	0.9	1	92*
Cc1cccc2cc(CN(Cc3cccnc3)C(=S)NCCCN(C)C)c(=O)[nH]c12	-10	.	6	.	.	-7
O=C(Cc1ccc(Br)cc1)NNC(=O)Nc1ccc(Cl)cc1	-23	13	10	1	1	72*
Cc1c(C(=O)NC(=S)Nc2ccc(NC(=O)c3cccs3)cc2)cccc1[N+](=O)[O-]	.	-8	.	.	.	98*
CC(C)c1cccc(OCCCCN(C)C)c1	-16	11	2	0.9	0.9	86*
COc1ccc(OC)c(C=Nc2ccccc2-c2nc3ccccc3[nH]2)c1	i	6	12	0.8	0.9	25
Cc1cccc(N=Nc2c(C)[nH]n(C(N)=S)c2=O)c1C	31	.	72*	1	0.9	9
COc1ccc(NS(=O)(=O)c2cccc(NC(=O)COc3ccc(OC)cc3)c2)cc1	40	.	.	.	.	.
SMILES	m-calpain inh	Rad51 HR inh	WT yeast gro inh	PMI act	PMI act satM6P	L major viab
Cc1ccc(C)c(N(CC(=O)Nc2cc(Cl)ccc2Oc2ccccc2)S(C)(=O)=O)c1	0	4	21	0.8	0.9	52*
Cn1c(=O)c2c(nc(N/N=C/c3cccs3)n2Cc2ccccc2)n(C)c1=O	-22	-6	-3	1	1.1	26
COc1cccc(/C=N/NC(=O)c2cccc([N+](=O)[O-])c2)c1OS(=O)(=O)c1ccccc1	-42	5	-7	0.9	0.9	100*
COc1cc(/C=N/NC(=O)c2ccncc2)ccc1OCc1cnc(Cl)s1	21	-13	6	1	1	2
CS(=O)(=O)c1nc(-c2ccc(Br)cc2)cc(-c2ccccc2)c1C#N	-83	1	-34	1	1	84*
NC(=O)COC(=O)c1ccccc1OCc1ccccc1Cl	8	9	-6	1.1	1.1	5
CC(Oc1ccc(Br)cc1)C(=O)Nn1c(=S)[nH]c2ncccc2c1=O (centres undefined)	5	1	-27	0.9	0.9	-1
O=C(O)c1ccc(N/N=C/c2ccc(OC(=O)c3cccc(Cl)c3)cc2)cc1	55*	5	.	.	.	.
CCC(C)(C(=O)Nc1ccccc1C)N(C(=O)CNC(C)=O)c1ccccc1C (centres undefined)	6	-21	-10	0.9	0.9	-4
C=CCOc1c(Br)cc(/C=N/O)cc1OCC	-2	-22	-6	0.9	1	27
COc1cc(C(=O)O/N=C(\N)c2ccc([N+](=O)[O-])cc2)cc(OC)c1OC	14	-1	9	1	0.9	56*
O=C(NCCCN1CCOCC1)NC12CC3CC(CC(C3)C1)C2	-6	2	7	0.9	0.9	-7
CC(NCC(O)COCCC12CC3CC(CC(C3)C1)C2)c1ccccc1 (centres undefined)	7	-38	76*	1	1.1	100*
CC(Cl)C(=O)NNc1cccc(Cl)n1 (centres undefined)	-5	17	58*	0.8	0.8	-8
O=C(CN1CCN(C/C=C/c2ccccc2)CC1)Nc1cc([N+](=O)[O-])ccc1Cl	-28	9	18	1.1	1.1	56*
COc1cccc2cc(C(=O)NNC(=O)c3ccc(Br)cc3)c(=O)oc12	43	-7	10	1.1	1.2	-8
O=Cc1cc2ccccc2nc1SCc1ccc(Cl)cc1	-69	-1	19	1	1	97*
c1ccc(CCNc2nc(-c3ccccn3)cs2)cc1	15	4	65	0.8	0.8	100*
O=S(=O)(c1cccc(C(F)(F)F)c1)N1CCC(O)(c2cccnc2)CC1	23	-14	-16	1	0.9	2
Cc1cccc(C)c1NC(=O)c1cccc(COc2cc(Cl)ccc2Cl)c1	19	-3	-9	1	1	5
Cc1ccc(C(=O)Nc2nnc(C)s2)o1	8	0	15	1	1	-3
O=C(COc1ccccc1Cl)NCCCN1CCOCC1	-5	-1	-5	0.9	0.9	80*
